Experimental data taken from ChEMBL document CHEMBL4814031, “In pursuit of a selective hepatocellular carcinoma therapeutic agent: Novel thalidomide derivatives with antiproliferative, antimigratory and STAT3 inhibitory properties” (Eur J Med Chem, 2021).
Calls of active or inactive are those of the source. No cut-off for these calls is given here.

How the values were obtained:
[1] = Antiproliferative activity against mouse BMOL-NT cells assessed as cell growth inhibition at 10 uM measured every 4 hrs for 3 days by IncuCyte zoom live cell analysis relative to control; type: cell-based; settings: time 3 day; for inhibition at 72 h, 10 µM: BMOL-NT cells; for Activity: bmol-nt, 72 h, 10 µM
BMOL-T [2] = experiment: Antiproliferative activity against mouse BMOL-T cells assessed as cell growth inhibition at 10 uM measured every 4 hrs for 3 days by IncuCyte zoom live cell analysis relative to control; type: functional; settings: time 3.0 day
[3] = Antiproliferative activity against mouse BMOL-NT cells assessed as cell growth by measuring doubling time at 10 uM measured every 4 hrs for 3 days by IncuCyte zoom live cell analysis (reference value: 18 to 19 hrs); type: cell-based; settings: 72 h, time 3 day
[4] = Antiproliferative activity against mouse BMOL-T cells assessed as cell growth by measuring doubling time at 10 uM measured every 4 hrs for 3 days by IncuCyte zoom live cell analysis (reference value: 14.3 to 15 hrs); type: functional; settings: time 3 day
[5] = Antiproliferative activity against mouse BMOL-NT cells assessed as change in doubling time at 10 uM measured every 4 hrs for 3 days by IncuCyte zoom live cell analysis relative to control; type: cell-based; settings: 72 h, time 3 day
[6] = Antiproliferative activity against mouse BMOL-T cells assessed as change in doubling time at 10 uM measured every 4 hrs for 3 days by IncuCyte zoom live cell analysis relative to control; type: functional; settings: time 3 day
[7] = biological target: Signal transducer and activator of transcription 3 (Mus musculus) (UniProt P42227); experiment: Inhibition of STAT3 phosphorylation in mouse BMOL-T cells at 10 uM by AlphaLISA assay; type: cell-based
Method in brief: (§1)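 AlphaLISA in BMOL-T cells treated at 10 µM with 0.1% DMSO vehicle as control. Read as normalised fluorescence for total STAT3, or as the ratio of total STAT3 to p-STAT3. n ≥ 3, SEM. Significance by ANOVA with Dunnett's test.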

BMOL-T [8] = experiment: Effect on STAT3 expression in mouse BMOL-T cells at 10 uM by AlphaLISA assay; type: functional, cell-based; method in brief: as §1
[9] = Selectivity for antiproliferative activity against mouse BMOL-T cells over mouse BMOL-NT cells at 10 uM measured every 4 hrs for 3 days by IncuCyte zoom live cell analysis; settings: time 3 day

Signal transducer and activator of transcription 3 (Mus musculus), sequence (P42227 whole entry): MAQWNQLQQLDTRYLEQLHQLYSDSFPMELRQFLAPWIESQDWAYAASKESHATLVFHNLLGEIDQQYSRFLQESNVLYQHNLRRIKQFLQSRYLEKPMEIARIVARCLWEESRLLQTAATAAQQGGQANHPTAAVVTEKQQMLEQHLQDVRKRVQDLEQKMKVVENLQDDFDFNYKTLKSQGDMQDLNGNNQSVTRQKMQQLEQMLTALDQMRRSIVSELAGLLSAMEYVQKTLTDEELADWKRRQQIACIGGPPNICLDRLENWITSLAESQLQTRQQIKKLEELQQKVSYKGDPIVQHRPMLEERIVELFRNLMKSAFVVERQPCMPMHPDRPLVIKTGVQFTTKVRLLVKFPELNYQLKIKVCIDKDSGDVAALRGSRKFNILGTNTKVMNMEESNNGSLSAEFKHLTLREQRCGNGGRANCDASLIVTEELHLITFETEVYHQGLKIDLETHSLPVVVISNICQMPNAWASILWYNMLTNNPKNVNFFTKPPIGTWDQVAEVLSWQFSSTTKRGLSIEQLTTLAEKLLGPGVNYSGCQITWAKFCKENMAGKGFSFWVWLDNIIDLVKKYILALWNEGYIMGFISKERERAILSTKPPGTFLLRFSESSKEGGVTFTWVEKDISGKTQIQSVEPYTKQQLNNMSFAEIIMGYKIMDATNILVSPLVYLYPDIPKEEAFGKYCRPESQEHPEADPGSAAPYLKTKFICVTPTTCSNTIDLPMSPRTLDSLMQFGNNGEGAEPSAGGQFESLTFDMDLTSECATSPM

SMILES | Activity (BMOL-T [2]) | Time [3] | Time [4] | other results
CCCCc1ccc(Nc2cccc3c2C(=O)N(C2CCC(=O)NC2=O)C3=O)cc1 (stereo not drawn) | Active | – | – | inhibition at 72 h, 10 µM [1]: ≤ 10%
O=C1CCC(N2C(=O)c3ccccc3C2=O)C(=O)N1 (stereo not drawn) [THALIDOMIDE] | – | 18 h | 15 h | –
CC(C)c1ccc(S(=O)(=O)c2cccc3c2C(=O)N(C2CCC(=O)NC2=O)C3=O)cc1 (stereo not drawn) | – | 17.4 h | 14.9 h | Activity [5]: 3%; Activity [6]: 3%
O=C1CCC(N2C(=O)c3cccc(Nc4ccccc4)c3C2=O)C(=O)N1 (stereo not drawn) | – | 17.4 h | 14.3 h | Activity [6]: 7%
O=C1CCC(N2C(=O)c3cccc(Sc4ncccn4)c3C2=O)C(=O)N1 (stereo not drawn) | – | – | – | Activity [1]: Non-Toxic
Cc1ccc(Nc2cccc3c2C(=O)N(C2CCC(=O)NC2=O)C3=O)cc1 (stereo not drawn) | inactive | – | – | –
CN1C(=O)CCC(N2C(=O)c3cccc(Sc4ccc(C(C)(C)C)cc4)c3C2=O)C1=O (stereo not drawn) | – | 24 h | 16.3 h | inhibition [7]: inactive; Activity [5]: 26%; Activity [6]: 14%; Activity (BMOL-T [8]): inactive
O=C1CCC(N2C(=O)c3cccc(Nc4ccc(O)cc4)c3C2=O)C(=O)N1 (stereo not drawn) | Active | – | – | –
CNC(=O)c1cc(Oc2ccc(NC(=O)Nc3ccc(Cl)c(C(F)(F)F)c3)cc2)ccn1 [SORAFENIB] | – | 50 h | 71 h | Activity [5]: 181%; Activity [6]: 382%; Selectivity ratio [9]: 2.1
O=C1CCC(N2C(=O)c3cccc(Sc4ccccc4)c3C2=O)C(=O)N1 (stereo not drawn) | – | 16.8 h | 13.8 h | Activity [5]: 1%; Activity [6]: 2%
O=C1CCC(N2C(=O)c3cccc(Sc4ccc(C(F)(F)F)cc4)c3C2=O)C(=O)N1 (stereo not drawn) | inactive | – | – | –
CCCc1ccc(Nc2cccc3c2C(=O)N(C2CCC(=O)NC2=O)C3=O)cc1 (stereo not drawn) | Active | – | – | –
O=C1CCC(N2C(=O)c3cccc(Nc4ccc5c(c4)CCCC5)c3C2=O)C(=O)N1 (stereo not drawn) | Active | – | – | inhibition at 72 h, 10 µM [1]: ≤ 10%
Cc1ccc(Sc2cccc3c2C(=O)N(C2CCC(=O)NC2=O)C3=O)cc1 (stereo not drawn) | – | 19.3 h | – | –
O=C1CCC(N2C(=O)c3cccc(Sc4ccc5ccccc5n4)c3C2=O)C(=O)N1 (stereo not drawn) | – | – | – | Activity [1]: Non-Toxic
Nc1cccc2c1C(=O)N(C1CCC(=O)NC1=O)C2=O (stereo not drawn) [POMALIDOMIDE] | – | 18 h | 15 h | –
COc1ccc(Sc2cccc3c2C(=O)N(C2CCC(=O)NC2=O)C3=O)cc1 (stereo not drawn) | – | – | – | Activity [1]: Toxic
